Source: paper PMC11737066 (RSC Advances, 2025)

Test: Parallel artificial membrane permeability assay
Type: in vitro ADME
Conditions: 24 h incubation at 37 °C; initial minus final donor and acceptor concentration
Outline: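 Artificial membrane made of 1% (mass fraction) lecithin in dodecane, applied to hydrophobic PVDF filter donor wells. Test compound solution was added to the donor side, and the donor/acceptor sandwich was incubated 24 h at 37 °C. Donor and acceptor concentrations were taken from maximum absorbance (scan 190–400 nm). Membrane integrity was checked with brilliant cresyl blue and lucifer yellow.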

Row | Compound | % of compound integrated in membrane
1 | CCCCCCCCCCCC[N+](C)(C)Cc1ccccc1.[Br-] [BAB, dimethyldodecylbenzylammonium bromide] | ≈ 97%
2 | CCCCCCCCCCCCCCCC[n+]1ccccc1 [CPC, cetylpyridinium chloride] | ≈ 97%
